Columns and labels:
[1] = Inhibition of melanogenesis in theophylline-stimulated mouse B16-4A5 cells at 5 uM after 72 hrs by microplate reader; assay type: functional; set-up: scale not given: the % may be the effect or the level left
Method in brief: (§1)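 B16 melanoma 4A5 cells seeded 2.0 × 10^4 cells/well in 24-well plates and cultured 24 h. Then 72 h with compound plus 1 mM theophylline (DMSO, final 0.1%). Cells trypsin/EDTA-harvested, washed, lysed in 1 M NaOH (80 °C, 30 min). Lysate melanin read by OD at 405 nm (ref 655 nm). Inhibition (%) = [(A − B)/A] × 100 versus vehicle. Mean ± SEM, n = 4.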

[2] = Inhibition of melanogenesis in theophylline-stimulated mouse B16-4A5 cells at 10 uM after 72 hrs by microplate reader; assay type: functional; set-up: scale not given: the % may be the effect or the level left; method in brief: as §1
[3] = Inhibition of melanogenesis in theophylline-stimulated mouse B16-4A5 cells at 20 uM after 72 hrs by microplate reader; assay type: functional; set-up: scale not given: the % may be the effect or the level left; method in brief: as §1
[4] = Antiproliferative activity against mouse B16-4A5 cells at 5 uM after 72 hrs by WST-8 assay; assay type: functional
Method in brief: (§2)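 Murine B16 melanoma 4A5 cells (DMEM 4.5 g/L glucose, 10% FBS) seeded 5.0 × 10^4 cells/well in 96-well plates and cultured 24 h. Then 72 h with 1 mM theophylline plus compound (DMSO, final 0.1%). Cells washed with PBS, WST-8 formazan read at 450 nm (ref 655 nm). Inhibition (%) = [(A − B)/A] × 100 versus vehicle. Mean ± SEM, n = 4.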

[5] = Antiproliferative activity against mouse B16-4A5 cells at 10 uM after 72 hrs by WST-8 assay; assay type: functional; method in brief: as §2
[6] = Antiproliferative activity against mouse B16-4A5 cells at 20 uM after 72 hrs by WST-8 assay; assay type: functional; method in brief: as §2
[7] = Induction of proliferation of neonatal skin fibroblasts assessed as WST-8 formazan accumulation per well at 5 uM after 48 hrs by WST-8 assay relative to control; assay type: functional, Homo sapiens, Skin fibroblast
Method in brief: (§3)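 Normal human neonatal skin fibroblasts NB1RGB (DMEM 1 g/L glucose, 10% FBS, 37 °C, 5% CO2) seeded 5.0 × 10^4 cells/well in 96-well plates. Incubated 48 h with compound (DMSO, final 0.1%). Water-soluble WST-8 formazan read at 450 nm (ref 655 nm) and expressed as % of vehicle control.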

[8] = Induction of proliferation of neonatal skin fibroblasts assessed as WST-8 formazan accumulation per well at 10 uM after 48 hrs by WST-8 assay relative to control; assay type: functional, Homo sapiens, Skin fibroblast; method in brief: as §3
[9] = Induction of proliferation of neonatal skin fibroblasts assessed as WST-8 formazan accumulation per well at 20 uM after 48 hrs by WST-8 assay relative to control; assay type: functional, Homo sapiens, Skin fibroblast; method in brief: as §3
[10] = Induction of proliferation of neonatal skin fibroblasts assessed as protein content per well at 5 uM after 48 hrs by […] relative to control; assay type: functional, Homo sapiens, Skin fibroblast
Method in brief: (§4)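 Normal human neonatal skin fibroblasts NB1RGB seeded 5.0 × 10^4 cells/well in 96-well plates. Exposed 48 h to compound (DMSO, final 0.1%). Cellular protein content determined by BCA protein assay and expressed as % of vehicle control.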

[11] = Induction of proliferation of neonatal skin fibroblasts assessed as protein content per well at 10 uM after 48 hrs by […] relative to control; assay type: functional, Homo sapiens, Skin fibroblast; method in brief: as §4
[12] = Induction of proliferation of neonatal skin fibroblasts assessed as protein content per well at 20 uM after 48 hrs […] relative to control; assay type: functional, Homo sapiens, Skin fibroblast; method in brief: as §4
[13] = Induction of proliferation of neonatal skin fibroblasts assessed as WST-8 formazan accumulation per well at 50 uM after 48 hrs by WST-8 assay relative to control; assay type: functional, Homo sapiens, Skin fibroblast; method in brief: as §3
[14] = Induction of proliferation of neonatal skin fibroblasts assessed as protein content per well at 50 uM after 48 hrs by […] relative to control; assay type: functional, Homo sapiens, Skin fibroblast; method in brief: as §4
[15] = Inhibition of melanogenesis in theophylline-stimulated mouse B16-4A5 cells at 40 uM after 72 hrs by microplate reader; assay type: functional; set-up: scale not given: the % may be the effect or the level left; method in brief: as §1

| SMILES | Activity [1] [%] | Activity [2] [%] | Activity [3] [%] | Activity [4] [%] | Activity [5] [%] | Activity [6] [%] | Activity [7] [%] | Activity [8] [%] | Activity [9] [%] | Activity [10] [%] | Activity [11] [%] | Activity [12] [%] | Activity [13] [%] | Activity [14] [%] | Activity [15] [%] |
| --- | --- | --- | --- | --- | --- | --- | --- | --- | --- | --- | --- | --- | --- | --- | --- |
| CC1(C)CC[C@]2(O)[C@H](O)C[C@]3(C)C(=CC[C@@H]4[C@@]5(C)CC[C@H](O[C@@H]6O[C@H](C(=O)O)[C@@H](O)[C@H](O[C@@H]7O[C@H](CO)[C@H](O)[C@H](O)[C@H]7O[C@@H]7O[C@H](CO)[C@@H](O)[C@H](O)[C@H]7O)[C@H]6O[C@@H]6O[C@H](CO)[C@H](O)[C@H](O)[C@H]6O)C(C)(C)[C@@H]5CC[C@]43C)[C@@H]2C1 (relative stereo) | 21.9 | 16.7 | 23.3 | 1.9 | 4.3 | 13.3 | 108.3 | 110 | 116.2 | 113.9 | 110.6 | 114.9 | – | – | – |
| C/C=C(\C)C(=O)O[C@H]1[C@H](OC(=O)/C(C)=C/C)[C@]2(CO)[C@H](O)[C@H](O)[C@]3(C)C(=CC[C@@H]4[C@@]5(C)CC[C@H](O[C@@H]6O[C@H](C(=O)O)[C@@H](O)[C@H](O[C@@H]7O[C@H](CO)[C@H](O)[C@H](O)[C@H]7O[C@@H]7O[C@@H](C)[C@H](O)[C@@H](O)[C@H]7O)[C@H]6O[C@@H]6O[C@H](CO)[C@@H](O)[C@H](O)[C@H]6O)C(C)(C)[C@@H]5CC[C@]43C)[C@@H]2CC1(C)C [YUCHASAPONIN A] | – | – | – | – | – | – | – | 16.6 | – | – | 45.3 | – | 16.8 | 49.4 | – |
| CC1(C)CC[C@]2(O)C(=O)C[C@]3(C)C(=CC[C@@H]4[C@@]5(C)CC[C@H](O[C@@H]6O[C@H](C(=O)O)[C@@H](O)[C@H](O[C@@H]7O[C@H](CO)[C@H](O)[C@H](O)[C@H]7O[C@@H]7O[C@H](CO)[C@@H](O)[C@H](O)[C@H]7O)[C@H]6O[C@H]6O[C@@H](CO)[C@@H](O)[C@@H](O)[C@@H]6O)C(C)(C)C5CC[C@]43C)[C@@H]2C1 (stereo not given in full) [CAMELLIOSIDE A] | 12.1 | 36 | 74.9 | -3.8 | 5.1 | 19.7 | 114.6 | 114.3 | 113.6 | 120.8 | 126.9 | 113.8 | – | – | – |
| C/C=C(/C)C(=O)O[C@H]1CC(C)(C)C[C@H]2C3=CC[C@@H]4[C@@]5(C)CC[C@H](O[C@@H]6O[C@H](C(=O)O)[C@@H](O)[C@H](O[C@@H]7O[C@H](CO)[C@H](O)[C@H](O)[C@H]7O[C@@H]7O[C@@H](C)[C@H](O)[C@@H](O)[C@H]7O)[C@H]6O[C@@H]6O[C@H](CO)[C@@H](O)[C@H](O)[C@H]6O)C(C)(C)[C@@H]5CC[C@@]4(C)[C@]3(C)[C@@H](O)[C@@H](O)[C@@]12CO [SASANQUASAPONIN III] | – | – | – | – | – | – | – | 16.6 | – | – | 48.6 | – | 16.8 | 48.8 | – |
| CC(=O)O[C@@H]1[C@H](O)[C@@H](O)[C@H](O[C@H]2[C@H](O[C@H]3CC[C@]4(C)[C@H]5CC=C6[C@@H]7CC(C)(C)CC[C@]7(O)C(=O)C[C@@]6(C)[C@]5(C)CC[C@H]4C3(C)C)O[C@H](C(=O)O)[C@@H](O)[C@@H]2O[C@@H]2O[C@H](CO)[C@H](O)[C@H](O)[C@H]2O[C@@H]2O[C@H](CO)[C@@H](O)[C@H](O)[C@H]2O)O[C@@H]1CO [CAMELLIOSIDE B] | 33.1 | 64.6 | 95 | 11.9 | 26 | 49 | 111.5 | 121.5 | 132.1 | 122.3 | 130 | 130.1 | – | – | – |
| O.O=C1O[C@H]([C@@H](O)CO)C(O)=C1OP(=O)([O-])[O-].[Mg+2] | – | – | – | – | – | – | 109.2 | 123.7 | 122.8 | 112.8 | 109.6 | 117.4 | – | – | – |
| CC1(C)CC[C@]2(C=O)[C@H](O)C[C@]3(C)C(=CC[C@@H]4[C@@]5(C)CC[C@H](O[C@@H]6O[C@H](C(=O)O)[C@@H](O)[C@H](O[C@@H]7O[C@H](CO)[C@H](O)[C@H](O)[C@H]7O[C@@H]7O[C@H](CO)[C@@H](O)[C@H](O)[C@H]7O)[C@H]6O[C@@H]6O[C@H](CO)[C@H](O)[C@H](O)[C@H]6O)C(C)(C)[C@@H]5CC[C@]43C)[C@@H]2C1 (relative stereo) | -19.7 | 16.3 | 91.6 | 17.4 | 55 | 52.8 | 102.1 | 102.5 | 102.2 | 120.4 | 120.3 | 110 | – | – | – |
| CCC/C=C\C(=O)O[C@H]1CC(C)(C)C[C@H]2C3=CC[C@@H]4[C@@]5(C)CC[C@H](O[C@@H]6O[C@H](C(=O)O)[C@@H](O)[C@H](O[C@@H]7O[C@H](CO)[C@H](O)[C@H](O)[C@H]7O[C@@H]7O[C@@H](C)[C@H](O)[C@@H](O)[C@H]7O)[C@H]6O[C@@H]6O[C@H](CO)[C@@H](O)[C@H](O)[C@H]6O)C(C)(C)[C@@H]5CC[C@@]4(C)[C@]3(C)[C@@H](O)[C@@H](O)[C@@]12CO [SASANQUASAPONIN I] | – | – | – | – | – | – | – | 34.9 | – | – | 71.5 | – | 16.4 | 44.8 | – |
| C/C=C(\C)C(=O)O[C@H]1CC(C)(C)C[C@H]2C3=CC[C@@H]4[C@@]5(C)CC[C@H](O[C@@H]6O[C@H](C(=O)O)[C@@H](O)[C@H](O[C@@H]7O[C@H](CO)[C@H](O)[C@H](O)[C@H]7O[C@@H]7O[C@@H](C)[C@H](O)[C@@H](O)[C@H]7O)[C@H]6O[C@@H]6O[C@H](CO)[C@@H](O)[C@H](O)[C@H]6O)C(C)(C)[C@@H]5CC[C@@]4(C)[C@]3(C)[C@@H](O)[C@@H](O)[C@@]12CO [SASANQUASAPONIN II] | – | – | – | – | – | – | – | 16.8 | – | – | 53.9 | – | 16.5 | 48.9 | – |
| OC[C@H]1O[C@@H](Oc2ccc(O)cc2)[C@H](O)[C@@H](O)[C@@H]1O [ARBUTIN] | – | -0.1 | 13.3 | – | – | – | – | – | – | – | – | – | – | – | 18 |
| CC1(C)CC[C@]2(CO)[C@H](O)C[C@]3(C)C(=CC[C@@H]4[C@@]5(C)CC[C@H](O[C@@H]6O[C@H](C(=O)O)[C@@H](O)[C@H](O[C@@H]7O[C@H](CO)[C@H](O)[C@H](O)[C@H]7O[C@@H]7O[C@H](CO)[C@@H](O)[C@H](O)[C@H]7O)[C@H]6O[C@@H]6O[C@H](CO)[C@H](O)[C@H](O)[C@H]6O)C(C)(C)[C@@H]5CC[C@]43C)[C@@H]2C1 [CAMELLIOSIDE D] | 0.3 | -6.2 | 8.3 | 16.1 | 16.3 | 29.5 | 107.6 | 98.6 | 108.6 | 110.7 | 113.1 | 94.7 | – | – | – |

— ChEMBL document CHEMBL2086299, “Melanogenesis inhibitory and fibroblast proliferation accelerating effects of noroleanane- and oleanane-type triterpene oligoglycosides from the flower buds of Camellia japonica” (2012)
